Experimental data: ChEMBL document CHEMBL1122988, “Studies on antianaphylactic agents. 7. Synthesis of antiallergic 5-oxo-5H-[1]benzopyrano[2,3-b]pyridines” (1985)

What was measured:
Format in all cases: functional
Rattus norvegicus [1] = assay: Anti-passive cutaneous anaphylaxis activity in rat (intravenous administration); settings: read-out: ID50 (the source's name)
Procedure, shortened: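 Male Sprague-Dawley rats (8 weeks, ~280 g) were sensitized passively. Antiserum was raised with egg albumin im plus killed B. pertussis ip, and diluted fourfold. Four 0.05-mL intradermal dorsal injections were given, with a 72-h latency. Challenge was iv with 5 mg egg albumin plus 10 mg Evans blue in 1 mL saline. Drug in saline or PEG 400 was given iv immediately before challenge. Dye leakage area was read at 30 min. ID50 came from a least-squares log dose–area fit.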

Rattus norvegicus [2] = assay: Compound was evaluated for anti passive cutaneous anaphylaxis activity in nonfasted rats administered oral route; settings: read-out: ID50 (the source's name)
Procedure, shortened: (§1)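 Homologous rat PCA in male Sprague-Dawley rats (8 weeks, ~280 g). Skin sites received 72 h of exposure to fourfold-diluted egg albumin antiserum. Drug was suspended in 5% gum arabic and given orally 5 min before iv challenge with egg albumin and Evans blue. Rats were bled 30 min later and dye leakage area (mm2) was measured. ID50 came from least-squares log dose regression, with Fieller fiducial limits.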

Rattus norvegicus [3] = assay: Compound was evaluated for anti passive cutaneous anaphylaxis activity in fasted rats administered oral route; settings: read-out: ID50 (the source's name); procedure, shortened: as §1
Rattus norvegicus [4] = assay: Compound was evaluated for anti passive cutaneous anaphylaxis activity in nonfasted rat, administered through intravenous route; settings: oral, in the assay text read “oral” for “intravenous”, read-out: ID50 (the source's name)
Rattus norvegicus [5] = assay: Compound was evaluated for anti passive cutaneous anaphylaxis activity in fasted rat, administered through intravenous route; settings: oral, in the assay text read “oral” for “intravenous”, read-out: ID50 (the source's name)

| Compound | ED50 (Rattus norvegicus [1]) | other results |
| --- | --- | --- |
| O=C([O-])c1cc(=O)c2c(OCC(O)COc3cccc4oc(C(=O)[O-])cc(=O)c34)cccc2o1.[Na+].[Na+] [CROMOLYN SODIUM] | 1.4 mg/kg |  |
| CCc1ccc(O)c(C(=O)c2cc(C(=O)O)c(C)nc2O)c1 | > 20 mg/kg |  |
| CC(C)c1ccc2oc3ncc(-c4nn[nH]n4)cc3c(=O)c2c1 | 0.0096 mg/kg | ED50 (Rattus norvegicus [2]): 0.46 mg/kg; ED50 (Rattus norvegicus [3]): 0.034 mg/kg |
| CONc1nc2oc3ccc(C(C)C)cc3c(=O)c2cc1C(=O)O | 0.0076 mg/kg | ED50 (Rattus norvegicus [2]): 4.6 mg/kg; ED50 (Rattus norvegicus [3]): 0.59 mg/kg |
| O=c1c2ccccc2oc2ncc(-c3nn[nH]n3)cc12 | 0.44 mg/kg |  |
| Cc1ccc2oc3nc(O)c(C(=O)O)cc3c(=O)c2c1 | 0.1 mg/kg |  |
| O=c1c2cc(-c3nn[nH]n3)cnc2oc2ccc3ccccc3c12 | 0.84 mg/kg |  |
| CNc1nc2oc3ccc(C(C)C)cc3c(=O)c2cc1C(=O)O | 0.39 mg/kg |  |
| CC(C)(C)c1ccc2oc3ncc(-c4nn[nH]n4)cc3c(=O)c2c1 | 0.047 mg/kg | ED50 (Rattus norvegicus [2]): 6 mg/kg |
| CC(C)c1ccc2oc3nc(O)c(C(=O)O)cc3c(=O)c2c1 | 0.02 mg/kg |  |
| CCc1ccc2oc3nc(N)c(C(=O)O)cc3c(=O)c2c1 | 0.14 mg/kg | ED50 (Rattus norvegicus [4]): 5.4 mg/kg |
| Cc1cc(C)c2oc3nc(O)c(C(=O)O)cc3c(=O)c2c1 | 0.12 mg/kg |  |
| CC(C)c1ccc2oc3nc(N)c(C(=O)O)cc3c(=O)c2c1 [AMLEXANOX] | 0.032 mg/kg | ED50 (Rattus norvegicus [2]): 6.1 mg/kg; ED50 (Rattus norvegicus [3]): 0.73 mg/kg |
| Cc1cc(C)c2oc3ncc(-c4nn[nH]n4)cc3c(=O)c2c1 | 0.31 mg/kg |  |
| COc1cccc2c(=O)c3cc(C(=O)O)c(O)nc3oc12 | 0.1 mg/kg |  |
| CCCCc1ccc2oc3nc(N)c(C(=O)O)cc3c(=O)c2c1 | 1.1 mg/kg |  |

| Compound | ED50 (Rattus norvegicus [1]) | other results |
| --- | --- | --- |
| CCc1ccc2oc3ncc(-c4nn[nH]n4)cc3c(=O)c2c1 | 0.11 mg/kg | ED50 (Rattus norvegicus [2]): 6.4 mg/kg |
| CCCCONc1nc2oc3ccc(C(C)C)cc3c(=O)c2cc1C(=O)O | 0.028 mg/kg | ED50 (Rattus norvegicus [2]): 3.5 mg/kg |
| O=C(O)c1cc2c(=O)c3ccccc3oc2nc1O | 0.62 mg/kg |  |
| CCc1ccc2oc3nc(O)c(C(=O)O)cc3c(=O)c2c1 | 0.041 mg/kg |  |
| CCONc1nc2oc3ccc(C(C)C)cc3c(=O)c2cc1C(=O)O | 0.014 mg/kg |  |
| COc1cccc2c(=O)c3cc(C(=O)O)c(N)nc3oc12 | 0.45 mg/kg |  |
| COc1ccc2oc3nc(O)c(C(=O)O)cc3c(=O)c2c1 | 0.042 mg/kg |  |
| CONc1nc2oc3ccc(C(C)C)cc3c(=O)c2cc1-c1nn[nH]n1 | 0.19 mg/kg |  |
| CCc1ccc2oc3nc(OC)c(C(=O)O)cc3c(=O)c2c1 | 0.5 mg/kg |  |
| CCc1ccc2oc3ncc(C(=O)O)cc3c(=O)c2c1 | 0.034 mg/kg | ED50 (Rattus norvegicus [4]): 0.95 mg/kg; ED50 (Rattus norvegicus [5]): 0.18 mg/kg |
| CC(C)c1ccc2oc3nc(NO)c(C(=O)O)cc3c(=O)c2c1 | 0.018 mg/kg | ED50 (Rattus norvegicus [2]): 1 mg/kg |
| O=C(O)c1cnc2oc3ccccc3c(=O)c2c1 | 0.63 mg/kg |  |
| CCc1ccc2oc3nc(C)c(C(=O)O)cc3c(=O)c2c1 | 0.73 mg/kg |  |
| CC(C)c1ccc2oc3ncc(C(=O)O)cc3c(=O)c2c1 | 0.059 mg/kg | ED50 (Rattus norvegicus [2]): 1.2 mg/kg |
| CC(C)c1ccc2oc3nc(N)c(-c4nn[nH]n4)cc3c(=O)c2c1 | 0.064 mg/kg |  |
